The list is not random: actives were taken first. Their share in the collection is about 1.7%.
DNMT1 inh: DNMT1 (human) enzyme inhibition | actives 0.83% (n = 360,000) | P26358 | inhibition (reported as % activation of signal), % at 10 µM | AID 588458 | DNMT1 molecular beacon, Hinp1I cleavage, fluorescence; in the data active means inhibition above about 50%
SUMO1-SIM PPI: modulators of human SUMO1-mediated protein-protein interactions | P63165 | SUMO1 binding to a labelled peptide, TR-FRET, 1 h | inhibition, % at 20 µM | actives 0.33% (n = 360,000) | AID 602429; in the data active means inhibition above about 37%
Target sequence (P63165 whole entry, looked up): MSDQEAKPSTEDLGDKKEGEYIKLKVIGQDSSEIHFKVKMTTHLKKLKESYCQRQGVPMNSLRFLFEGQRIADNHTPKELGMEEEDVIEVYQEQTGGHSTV
STEP inh: inhibitors of human striatal-enriched phosphatase STEP; P54829; recombinant STEP, OMFP fluorogenic substrate, fluorescence; inhibition, % at 20 µM; actives 0.25% (n = 360,000); AID 588621;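 active means inhibition at 20 µM, scaled per plate between control wells, above about 37%, limit read from the data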
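Material: STEP (striatal-enriched tyrosine phosphatase) enzyme, cell-free | Medium: 50 mM Bis-Tris pH 6.0 with 2.5 mM DTT and 0.005% Tween 20 | Read-out: Percent inhibition scaled to no-enzyme and uninhibited-enzyme controls, plate-pattern corrected | Signal: Fluorescence read at 480 nm ex / 540 nm em | Times: 20 min reaction, room temperature, in the dark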
LMPTP inh: blocks human LMPTP phosphatase; P24666; recombinant LMPTP-A, OMFP fluorogenic substrate, fluorescence intensity; inhibition, % at 20 µM; actives 0.22% (n = 360,000); AID 651560;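 active means compounds that cut the enzyme signal by at least half of the control window in the single-dose screen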
Target sequence (P24666 whole entry, looked up): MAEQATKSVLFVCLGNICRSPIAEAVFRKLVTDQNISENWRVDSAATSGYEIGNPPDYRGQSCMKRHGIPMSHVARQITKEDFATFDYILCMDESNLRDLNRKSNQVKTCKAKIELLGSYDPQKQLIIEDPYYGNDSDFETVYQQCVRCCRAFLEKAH
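Test system – LMPTP-A phosphatase enzyme · Quantity – 0.625 nM LMPTP-A final · Reagent – OMFP substrate, 400 µM final · Dosing – one test concentration per compound, 20 µM, with 3% DMSO overall · Timing – 50 min enzyme reaction at room temperature, protected from light · Detection – fluorescence intensity · Controls – substrate-only low control, DMSO enzyme-plus-substrate high control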
Scp-1 inhibitor: inhibitors of human Scp-1 phosphatase; Q9GZU7; Recombinant Scp1, phosphopeptide, malachite green phosphate absorbance; inhibition, % at 20 µM; actives 0.88% (n = 340,000);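 active means inhibition above about 50% at 20 µM, limit read from the data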
Target sequence (Q9GZU7 76-261 limits assumed): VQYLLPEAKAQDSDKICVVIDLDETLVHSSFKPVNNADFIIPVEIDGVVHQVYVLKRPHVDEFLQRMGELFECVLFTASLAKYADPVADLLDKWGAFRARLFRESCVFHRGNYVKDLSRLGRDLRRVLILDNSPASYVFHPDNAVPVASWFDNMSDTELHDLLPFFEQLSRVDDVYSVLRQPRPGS
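System: SCP-1 catalytic domain; Reagent: Phospho 17-mer peptide substrate; Doses: one concentration, 20 µM, with 1.0% DMSO; Incubation: 45 min room-temperature reaction, 5 min colour, 30 min stabiliser; Signal: Phosphate-binding colour reagent, absorbance read at 630 nm.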
Scp-1 conf: confirmation of human Scp-1 phosphatase inhibitors. AID 540281. inhibition, % at 20 µM. recombinant SCP-1 catalytic domain, phosphate release, malachite green absorbance. actives 61% (n = 2,500). shares compounds with Scp-1 inhibitor
MG interference: interferes with malachite green readout, flagging false Scp-1 hits | AID 540313 | apparent inhibition (interference), % at 20 µM | Colorimetric interference counterscreen, malachite green absorbance 630 nm | shares compounds with Scp-1 inhibitor | 2,500 tested, under 10 active;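 further: compounds added after enzyme reaction finished so only phosphate colour detection is probed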
Scp-1 Tm shift: Scp-1 (human) binding by thermal shift; actives 25% (n = 1,500); Recombinant SCP1, Sypro Orange thermal shift Tm; thermal shift relative to vanadate control, % at 40 µM; shares compounds with Scp-1 inhibitor; AID 540329;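 active means substances whose mean melting-temperature shift, as a percentage of the reference inhibitor's shift, reaches about 5.3%, limit read from the data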
Beacon interf DR: beacon fluorescence artifact, dose response counter-screen; shares compounds with DNMT1 inh; molecular beacon fluorescence, spectral interference counter-screen; IC50, µM; 200 tested, under 10 active; call rule not given here
DNMT1 inh conf: DNMT1 inhibition confirmation, single concentration; shares compounds with DNMT1 inh; DNMT1 molecular beacon HinP1I cleavage, fluorescence; inhibition, % at 10 µM; actives 8% (n = 2,300); AID 602385;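 active means average inhibition of at least 30% in the single-concentration confirmation test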
Beacon interf: counter-screen for DNMT1 inhibitors: spectral interference; shares compounds with DNMT1 inh; DNMT1 molecular beacon spectral interference counterscreen, fluorescence 485/520; activation (fluorescence interference), % at 10 µM; actives 1% (n = 2,300); AID 602387;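 active means activation of at least 30% at 10 µM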;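 further: DNMT1 catalytic domain with a HinP1I cleavage step and a FAM/dabcyl DNA beacon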
Each line names hits and unclear results; the compound was inactive in the other large screens (follow-up assays come after a bar, where shown).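 How the source made its calls, unless noted: active means inhibition of at least 30% at 20 µM; inactive means the rest.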

O=C(COC(=O)c1ccccc1Nc1cccc(C(F)(F)F)c1)NCc1ccco1	DNMT1 inh 91, Scp-1 inhibitor 77 | Scp-1 conf 53 | MG interference inactive | Scp-1 Tm shift 5.3 | DNMT1 inh conf inactive | Beacon interf inactive
O=C(N/N=C\C=C\c1ccco1)c1cc(-c2ccc3ccccc3c2)n[nH]1	DNMT1 inh 68, Scp-1 inhibitor 70 | Scp-1 conf 42 | MG interference inactive | Scp-1 Tm shift 13 | DNMT1 inh conf inactive | Beacon interf inactive
CC(C)CCN1CC(C(=O)NCCC2=CCCCC2)CC1=O (stereo unspecified)	none | Scp-1 conf inactive | MG interference inactive
C=CCN=C1N[C@@H](c2ccccc2)C(C(=O)OC)=C(C)N1CCOC	none
COCCCNC(=O)/C(C#N)=C/c1ccc(OCC(=O)O)c(OC)c1	DNMT1 inh 89, Scp-1 inhibitor 57 | Scp-1 conf 60 | MG interference inactive | Scp-1 Tm shift 7.5 | DNMT1 inh conf inactive | Beacon interf inactive
Cc1ccc(Cl)cc1N1CCN(C(=O)CN(c2ccccc2)S(=O)(=O)N(C)C)CC1	DNMT1 inh 65.3, Scp-1 inhibitor 67.5 | Scp-1 conf 70.1 | MG interference inactive | Scp-1 Tm shift inactive | DNMT1 inh conf inactive | Beacon interf inactive
O=C(COC(=O)c1cc(-c2cccs2)nc2ccccc12)NCc1ccco1	DNMT1 inh 51, Scp-1 inhibitor 56 | Scp-1 conf 56 | MG interference inactive | Scp-1 Tm shift 7.0 | DNMT1 inh conf inactive | Beacon interf inactive
COc1ccccc1NCCC(=O)OCC(=O)NCc1ccco1	DNMT1 inh 51, Scp-1 inhibitor 75 | Scp-1 conf 64 | MG interference inactive | Scp-1 Tm shift inactive | DNMT1 inh conf inactive | Beacon interf inactive
O=S1(=O)CC(N2CC=CC2)CN1Cc1cn(Cc2ccc(F)cc2)nn1 (stereo unspecified)	none (no result: DNMT1 inh, STEP inh, Scp-1 inhibitor)
CC(C)CCN1C(=O)c2ccc(C(=O)Nc3ccc(O)cc3C(=O)O)cc2C1=O	none
C=C(C)CCOC(=O)C(CC(=O)O)NCc1ccco1 (stereo unspecified)	DNMT1 inh 63, Scp-1 inhibitor 86 | Scp-1 conf 67 | MG interference inactive | Scp-1 Tm shift inactive | DNMT1 inh conf inactive | Beacon interf inactive
O=C(CCS(=O)(=O)c1ccc(Br)cc1)NCCC1=CCCCC1	DNMT1 inh 65, Scp-1 inhibitor 63 | Scp-1 conf 72 | MG interference inactive | Scp-1 Tm shift inactive | DNMT1 inh conf inactive | Beacon interf inactive
Cc1csc(=O)n1CCC(=O)OCC(=O)N(C)c1c(N)n(Cc2ccccc2)c(=O)[nH]c1=O	none (no result: Scp-1 inhibitor)
CC1=C(C(N)=O)C(c2ccccc2[N+](=O)[O-])n2ncnc2N1 (stereo unspecified)	none
Cc1ccc(Nc2nc(-c3ccc(S(=O)(=O)N4CCCC4)cc3)cs2)cc1C	none
Cc1ncc([N+](=O)[O-])n1CCOC(=O)c1cc(Cl)cc(Cl)c1N	DNMT1 inh 60, Scp-1 inhibitor 62 | Scp-1 conf 68 | MG interference inactive | Scp-1 Tm shift 12 | DNMT1 inh conf inactive | Beacon interf inactive
CCCc1nc2sc3ccccc3c(=O)c2c(=O)n1Cc1ccco1	DNMT1 inh 75.6, Scp-1 inhibitor 68.1 | Scp-1 conf 54.1 | MG interference inactive | Scp-1 Tm shift inactive | DNMT1 inh conf inactive | Beacon interf inactive
O=C(COC(=O)c1cccc(Br)c1)NCc1ccco1	DNMT1 inh 87, Scp-1 inhibitor 56 | Scp-1 conf 53 | MG interference inactive | Scp-1 Tm shift inactive | DNMT1 inh conf inactive | Beacon interf inactive
O=C(COc1cccnc1[N+](=O)[O-])Nc1ncc(Cl)cc1Cl	DNMT1 inh 83, Scp-1 inhibitor 62 | Scp-1 conf 63 | MG interference inactive | Scp-1 Tm shift 10.0 | DNMT1 inh conf inactive | Beacon interf inactive
CCOc1ccc(C(C)=O)cc1N1C(=O)C2C3C=CC(O3)C2C1=O (stereo unspecified)	none
O=C(O)CC(NCc1ccco1)C(=O)OCCc1ccccc1 (stereo unspecified)	none
CCCc1n(CC(O)COCc2ccccc2)c2ccccc2[n+]1C (stereo unspecified)	none
O=C(Cn1cnc2scc(-c3cccc([N+](=O)[O-])c3)c2c1=O)NCc1ccco1	DNMT1 inh 83, Scp-1 inhibitor 78 | Scp-1 conf 70 | MG interference inactive | Scp-1 Tm shift 11 | DNMT1 inh conf inactive | Beacon interf inactive
Cc1ccc(S(=O)(=O)N(CC(=O)N/N=C/c2ccco2)Cc2ccccc2)cc1	none
O=C(CSc1ccccn1)Nc1ccc2c(c1)C(=O)c1ccccc1C2=O	DNMT1 inh 87, STEP inh 41, Scp-1 inhibitor 108 | Scp-1 conf 69 | MG interference inactive | Scp-1 Tm shift 7.8 | DNMT1 inh conf inactive | Beacon interf inactive
CN(C)c1ccc(/C=N/NC(=O)c2cc(-c3ccc4c(c3)OCO4)n[nH]2)cc1	none
Cc1cc(NC(=O)C2CC(=O)N(c3ccccc3Cl)C2)no1 (stereo unspecified)	none
Cc1cc(/C=N/NC(=O)c2cccc(N(C)C)c2)c(C)n1-c1cc(C(=O)O)cc(C(=O)O)c1	DNMT1 inh 80.8, Scp-1 inhibitor 66.1 | Scp-1 conf 53.2 | MG interference inactive | Scp-1 Tm shift 7.5 | DNMT1 inh conf inactive | Beacon interf inactive
O=C(Nc1cccc(-c2nc3ccccc3s2)c1)c1cccs1	none
O=C(Cc1ccc(S(=O)(=O)N2CCOCC2)s1)Nc1nc2c(s1)CCCC2	DNMT1 inh 89.2, Scp-1 inhibitor 64.1 | Scp-1 conf 74.2 | MG interference inactive | Scp-1 Tm shift 11.1 | DNMT1 inh conf inactive | Beacon interf inactive
CC1(C)NC(=O)N(CCCCOc2cccc(C(F)(F)F)c2)C1=O	none | Scp-1 conf inactive | MG interference inactive
CC(C)(CS(=O)(=O)[O-])NC(=O)CC[N+](C)(C)CCO	DNMT1 inh 116, STEP inh 52, Scp-1 inhibitor 60 | Scp-1 conf 43 | MG interference inactive | Scp-1 Tm shift inactive | Beacon interf DR inactive | DNMT1 inh conf 86 | Beacon interf inactive

Source: PubChem BioAssay
